Data on 24 compounds can be found in ChEMBL document CHEMBL1126619, “Design of thymidylate synthase inhibitors using protein crystal structures: the synthesis and biological evaluation of a novel class of 5-substituted quinazolinones” (J Med Chem, 1993).

pIC50, pKi: −log10 of the molar value. Bounds are passed on as bounds.

The target of data set [1] is T1, Thymidylate synthase (Homo sapiens, UniProt P04818). Briefly: (§1) Inhibition of human Thymidylate synthase.
The target of data set [2] is T1, Thymidylate synthase. Described as §1. This is another data set of the same source.
Data set [3] deals with L1210. Briefly: Inhibition of mouse L1210 (murine leukemia) cell growth measured using a modification of the MTT36 colorimetric assay of Mosmann. The class given is functional, cell-based.
In another data set the test system is GC3/MTK-. The data set is described as follows: Inhibition of cellular growth in human adenocarcinoma cell line (GC3/M TK) deficient in thymidine kinase. It is filed as functional, cell-based.
The next data set relates to CCRF-CEM. The data set is described as follows: Inhibition of human lymphoblastic leukemia (CCRF-CEM) cell growth measured using a modification of the MTT36 colorimetric assay of Mosmann. The class given is functional, cell-based.
In data set [4] the test system is L1210. Briefly: The ratio of IC50 of the inhibitor (assayed in L1210 cells) in presence and absence of thymidine. It is filed as functional, Mus musculus. Summed up:
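Murine L1210 leukemia cells grown in RPMI-1640 with 5% fetal calf serum and 0.5% DMSO, seeded at 1000 cells/well, over nine 2-fold serial dilutions of compound, with or without 10 μM thymidine replenished daily over 3 days.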

In data set [5] the target is T2, Thymidylate synthase (Escherichia coli, UniProt C3SWJ7). The data set is described as follows: (§2) Inhibition of purified Escherichia coli Thymidylate synthase.
T2 sequence (C3SWJ7 whole entry): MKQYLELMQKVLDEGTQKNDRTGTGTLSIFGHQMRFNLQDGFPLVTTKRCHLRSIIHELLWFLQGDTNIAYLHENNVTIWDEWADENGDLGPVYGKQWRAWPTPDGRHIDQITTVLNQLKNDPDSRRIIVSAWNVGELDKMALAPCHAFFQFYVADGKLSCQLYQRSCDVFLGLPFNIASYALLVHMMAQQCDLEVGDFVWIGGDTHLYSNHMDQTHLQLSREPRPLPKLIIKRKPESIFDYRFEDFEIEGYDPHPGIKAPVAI
Data set [6] has as its target T2, Thymidylate synthase. Described as §2. The source holds these as a separate data set.
Data set [7] in a line: Partition coefficient (logP). It is filed as physicochemical. The settings on record: octanol/water.
Data set [8] has as its target T1, Thymidylate synthase. The data set is described as follows: Compound was tested for TS activity against human Thymidylate synthase by tight binding kinetics.

T1 sequence (P04818 whole entry): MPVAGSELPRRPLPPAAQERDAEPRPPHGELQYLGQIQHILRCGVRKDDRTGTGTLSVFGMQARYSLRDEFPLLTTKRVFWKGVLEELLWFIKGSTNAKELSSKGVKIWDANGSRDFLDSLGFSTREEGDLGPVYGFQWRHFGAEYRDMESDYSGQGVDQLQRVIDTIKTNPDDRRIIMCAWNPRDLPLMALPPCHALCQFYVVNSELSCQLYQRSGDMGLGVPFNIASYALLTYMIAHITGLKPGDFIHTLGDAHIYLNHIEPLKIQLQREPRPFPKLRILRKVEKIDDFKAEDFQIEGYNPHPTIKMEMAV

In the case of `Nc1nc(O)c2c(Sc3ccncc3)c(Cl)ccc2n1`, the values for the pKi on Thymidylate synthase [1] and on Thymidylate synthase [2] were 7.74 and 7.70, respectively. In addition, the negative logarithm of the IC50 (pIC50) (as a rule, the negative decadic logarithm of the IC50, by convention in mol/L) in the data set with L1210 [3] is 5.89; in the data set with GC3/MTK-, 5.69; in the data set with CCRF-CEM, 5.68. Further, the Thymidine shift in the data set on L1210 [4] is reported as approximately 14.
As to `Cc1nc(O)c2c(Sc3cccnc3)c(C)ccc2n1`, the pKi (as a rule, the negative decadic logarithm of the Ki, by convention in mol/L) at Thymidylate synthase [1] was 5.96; at Thymidylate synthase [2] it was 6.51; on Thymidylate synthase [5] it was 5.03; on Thymidylate synthase [6], 5.77. In addition, the pIC50 in the data set on L1210 [3], in the data set with GC3/MTK- and in the data set with CCRF-CEM was less than 5.60 throughout.
On to `Cc1nc(O)c2c(Sc3ccc([N+](=O)[O-])cc3)c(C)ccc2n1`, for which the pKi was 7.11 on Thymidylate synthase [1], 7.25 at Thymidylate synthase [2], 6.14 on Thymidylate synthase [5] and 6.31 on Thymidylate synthase [6]. In addition, the negative logarithm of the IC50 (pIC50) in the data set on L1210 [3] is 5.52; in the data set on GC3/MTK-, less than 5.40; in the data set on CCRF-CEM it was 5.54. The lipophilicity (logP) (in general, a log measure of how a compound divides between an organic and an aqueous phase) in [7] was determined as 3.29. The Thymidine shift in the data set on L1210 [4] was 3.3.
On to `Cc1nc(O)c2c(Sc3ccncc3)cccc2n1`, for which the pKi is 6.02 at Thymidylate synthase [2], 4.52 at Thymidylate synthase [5] and 5.00 at Thymidylate synthase [6]. For the same compound, the negative-log IC50 (pIC50) with GC3/MTK- and in the data set with CCRF-CEM was less than 4.57 throughout.
As to `Cc1nc(O)c2c(Sc3ccnc(C(F)(F)F)c3)c(C)ccc2n1`, the pKi was 7.15 on Thymidylate synthase [2], 6.27 at Thymidylate synthase [5] and 6.64 on Thymidylate synthase [6].
`COc1cc(Sc2c(C)ccc3nc(C)nc(O)c23)ccn1`: the pKi was 7.34 at Thymidylate synthase [1], 7.43 at Thymidylate synthase [2], 6.15 at Thymidylate synthase [5] and 6.55 on Thymidylate synthase [6]. This compound gave a negative logarithm of the IC50 (pIC50) in the data set on GC3/MTK- of less than 5.30.
Take `Cc1nc(O)c2c(Sc3ccccc3)cccc2n1`: the pKi at Thymidylate synthase [2] and at Thymidylate synthase [6] was less than 5.00 in each case. Moreover, the pIC50 in the data set on L1210 [3] and in the data set with CCRF-CEM was less than 5.38 in each case.
Take `COc1ccc2nc(C)nc(O)c2c1Sc1ccncc1`: the pIC50 was 4.68 in the data set with L1210 [3], 4.49 in the data set on GC3/MTK- and 4.59 with CCRF-CEM. Also, the pKi was 5.41 at Thymidylate synthase [5] and 5.82 on Thymidylate synthase [6].
On to `Cc1nc(O)c2c(Sc3ccncc3)c(O)ccc2n1`, for which the pKi was 5.06 at Thymidylate synthase [2], 3.72 on Thymidylate synthase [5] and 4.29 at Thymidylate synthase [6]. The pIC50 with L1210 [3], in the data set with GC3/MTK- and in the data set on CCRF-CEM was less than 4.30 each time. In addition, the Thymidine shift in the data set on L1210 [4] is on record as 1.
With `Cc1nc(O)c2c(Sc3ccnnc3)c(C)ccc2n1`, the pKi at Thymidylate synthase [2] was 7.06; on Thymidylate synthase [5] it was 5.96; at Thymidylate synthase [6], 6.22. This compound also showed a negative-log IC50 (pIC50) in the data set with GC3/MTK- of less than 4.90.
As to `Cc1nc(O)c2c(Sc3ccc(C(=O)O)cc3)c(C)ccc2n1`, the pKi was 7.19 at Thymidylate synthase [1] and 6.85 on Thymidylate synthase [2]. Further, the negative logarithm of the IC50 (pIC50) was 4.30 in the data set with L1210 [3], less than 4.30 with GC3/MTK- and less than 4.30 in the data set on CCRF-CEM. Besides, the Thymidine shift in the data set on L1210 [4] is on record as more than 5.
With `Cc1nc(O)c2c(Oc3ccccc3)cccc2n1`, the negative-log Ki (pKi) on Thymidylate synthase [2] and on Thymidylate synthase [6] was less than 4.00 in each case. In addition, the pIC50 with L1210 [3] and in the data set on CCRF-CEM was less than 4.30 each time.
On to `Cc1ccc2nc(N)nc(O)c2c1Sc1ccc(C(=O)N[C@H](CCC(=O)O)C(=O)O)cc1`, for which the pIC50 with L1210 [3] was 5.60; with GC3/MTK-, 5.77; in the data set with CCRF-CEM, 6.28. The compound further showed a pKi on Thymidylate synthase [8] of 9.91. Moreover, the Thymidine shift with L1210 [4] was approximately 8.
For `Cc1nc(O)c2c(Sc3ccc(C(=O)N[C@H](CCC(=O)O)C(=O)O)cc3)c(C)ccc2n1`, the negative logarithm of the IC50 (pIC50) is 5.98 with L1210 [3], 5.39 in the data set with GC3/MTK- and 6.00 in the data set with CCRF-CEM. This compound showed a pKi on Thymidylate synthase [8] of 8.88. Moreover, the Thymidine shift in the data set on L1210 [4] is given as more than 22.
In turn, `Cc1ccc2nc(N)nc(O)c2c1Sc1ccnnc1` had a pKi at Thymidylate synthase [2] of 7.89. Further, the pIC50 is 5.80 with L1210 [3], 5.82 in the data set on GC3/MTK- and 6.06 with CCRF-CEM. In the data set with L1210 [4], the Thymidine shift is given as 17.6.
Turning to `Cc1nc(O)c2c(Sc3ccnc(N(C)C)c3)c(C)ccc2n1`, the negative-log Ki (pKi) is 7.24 on Thymidylate synthase [1] and 7.10 at Thymidylate synthase [2]. Further, the figures for the pIC50 in the data set with L1210 [3], in the data set with GC3/MTK- and in the data set on CCRF-CEM were 5.39, 4.74 and 4.98, respectively. The Thymidine shift with L1210 [4] is reported as 4.25.
As to `Cc1cc(Sc2c(C)ccc3nc(C)nc(O)c23)ccn1`, the pKi on Thymidylate synthase [1] was 7.18; at Thymidylate synthase [2] it was 7.41; at Thymidylate synthase [5], 6.28; at Thymidylate synthase [6], 6.62. Further, the negative logarithm of the IC50 (pIC50) in the data set with L1210 [3] was 5.38; with GC3/MTK-, 5.30; in the data set with CCRF-CEM, 5.38.
Consider `Cc1nc(O)c2c(Sc3ccncc3)c(C)ccc2n1`, for which the pKi at Thymidylate synthase [1] is 7.24; on Thymidylate synthase [2] it was 7.03; at Thymidylate synthase [5] it was 6.09; on Thymidylate synthase [6], 6.30. Further, the negative-log IC50 (pIC50) with L1210 [3] was 5.46; in the data set on GC3/MTK-, 5.22; with CCRF-CEM, 5.28. The compound also yielded a logP in data set [7] of 2.16. Also, the Thymidine shift with L1210 [4] is more than 14.
On to `Cc1ccc2nc(N)nc(O)c2c1Sc1ccnc(N(C)C)c1`, for which the pKi was 7.30 on Thymidylate synthase [1] and 7.49 on Thymidylate synthase [2]. Also, the values for the pIC50 with L1210 [3], with GC3/MTK- and with CCRF-CEM were 5.74, 5.28 and 5.31, respectively. Further, the Thymidine shift with L1210 [4] is recorded as more than 20.
Take `Cc1nc(O)c2c(Sc3ccccn3)cccc2n1`: the pKi is 3.72 at Thymidylate synthase [1], 3.92 on Thymidylate synthase [2], less than 4.10 on Thymidylate synthase [5] and less than 4.10 at Thymidylate synthase [6]. For the same compound, the pIC50 with L1210 [3], with GC3/MTK- and with CCRF-CEM was less than 4.30 in each case. Further, the Thymidine shift with L1210 [4] is 1.
Consider `CCc1ccc2nc(C)nc(O)c2c1Sc1ccncc1`, for which the negative logarithm of the Ki (pKi) at Thymidylate synthase [1] is 6.23; at Thymidylate synthase [2], 6.70. Besides, the pIC50 with L1210 [3], in the data set on GC3/MTK- and in the data set with CCRF-CEM was less than 5.00 each time. Besides, in the data set on L1210 [4], the Thymidine shift is recorded as approximately 10.
Regarding `Cc1ccc2nc(N)nc(O)c2c1Sc1ccnc(C(F)(F)F)c1`, the negative-log Ki (pKi) is 7.62 on Thymidylate synthase [1] and 7.55 at Thymidylate synthase [2]. The negative-log IC50 (pIC50) in the data set with L1210 [3] is 5.74; with GC3/MTK-, less than 5.70; in the data set with CCRF-CEM it was less than 5.70. Moreover, the Thymidine shift with L1210 [4] is more than 5.
Consider `Cc1nc2ccc(C)c(Sc3ccc(S(=O)(=O)c4ccccc4)cc3)c2c(=O)[nH]1`, for which the values for the pIC50 with L1210 [3], with GC3/MTK- and in the data set on CCRF-CEM were 5.74, 5.35 and 5.68, respectively. In [7], this compound showed a log partition coefficient (logP) of 4.67.
As for `Cc1ccc2nc(N)[nH]c(=O)c2c1Sc1ccncc1` [NOLATREXED], the negative logarithm of the IC50 (pIC50) was 6.00 in the data set on L1210 [3], 6.00 with GC3/MTK- and 6.09 with CCRF-CEM. For the same compound, the negative-log Ki (pKi) is 6.85 at Thymidylate synthase [5] and 7.31 on Thymidylate synthase [6].
